{
  "source": "ChEMBL document CHEMBL1124738",
  "about": "“Novel 21-aminosteroids that inhibit iron-dependent lipid peroxidation and protect against central nervous system trauma” (J Med Chem, 1990)",
  "format_in_all_cases": "functional",
  "key": {"Rattus norvegicus [1]": {"species": "Rattus norvegicus", "test": "Ability to inhibit iron-dependent lipid peroxidation in rat brain homogenate using MDA (malondialdehyde) formation assay", "summary_of_the_method": "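Incubations at 37 °C contain 20% ethanol and compound up to 300 μM, and are started with 200 μM Fe2+. They are stopped after 20 min with ice-cold 12.5% TCA in 0.8 N HCl. Readout is TBAR formation, reported as IC50 or % inhibition at 300 μM.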"}, "Mus musculus [2]": {"test_system": "Mus musculus", "test": "Percent increase in KCN lethality (cytotoxic hypoxia) model against male CF-1 mice at a dose 100 mg/kg administered intravenously", "settings": "route intravenous"}, "Mus musculus [3]": {"species": "Mus musculus", "test": "Lowest effective dose in a mouse head injury model was reported", "summary_of_the_method": "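Unanesthetized male CF-1 mice, 16–22 g; concussive head injury by weight drop (900 g cm for 16–20 g mice, 950 g cm for 20–22 g). Vehicle or compound given blindly as iv bolus 3–5 min post-injury; vehicle 0.05 N HCl or 0.5% Tween 80. Four groups of 20 per trial (vehicle plus three doses). Grip test on suspended taut string at 1 h; group score as mean time on string.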"}, "Mus musculus [4]": {"test_system": "Mus musculus", "test": "Percent increase in KCN lethality (cytotoxic hypoxia) model against male CF-1 mice at a dose 30 mg/kg administered intravenously", "settings": "route intravenous"}, "Rattus norvegicus [5]": {"species": "Rattus norvegicus", "test": "Ability to inhibit iron-dependent lipid peroxidation in rat brain homogenate using MDA (malondialdehyde) formation assay at 300 uM"}, "Mus musculus [6]": {"test_system": "Mus musculus", "test": "Evaluated in a potassium cyanide lethality (cytotoxic hypoxia) model against male CF-1 mice at 100 mg/kg administered intravenously", "settings": "route intravenous"}, "Mus musculus [7]": {"test_system": "Mus musculus", "test": "Evaluated in a potassium cyanide lethality (cytotoxic hypoxia) model against male CF-1 mice at a dose 30 mg/kg administered intravenously", "settings": "route intravenous"}},
  "data": [
    {"smiles": "CCN(CC)c1ccc(N2CCN(CC(=O)[C@H]3[C@H](C)CC4C5CCC6=CC(=O)C=C[C@]6(C)C5=CC[C@@]43C)CC2)nc1N(CC)CC.O=C(O)/C=C/C(=O)O", "note": "(some centres undefined)", "values": [
      {"measurement": "IC50", "setting": "Rattus norvegicus [1]", "value": 3, "unit": "µM"},
      {"measurement": "Increase in LD50", "setting": "Mus musculus [2]", "value": 46, "unit": "%"},
      {"measurement": "Lowest effective dose", "setting": "Mus musculus [3]", "value": 0.003, "unit": "mg/kg"},
      {"measurement": "Increase in LD50", "setting": "Mus musculus [4]", "value": 15, "unit": "%"}
    ]},
    {"smiles": "C[C@@H]1C[C@H]2[C@@H]3CCC4CC(=O)CC[C@]4(C)C3=CC[C@]2(C)[C@@]1(O)C(=O)CN1CCN(c2ccccn2)CC1", "note": "(some centres undefined)", "values": [
      {"measurement": "inhibition", "setting": "Rattus norvegicus [5]", "value": 31, "unit": "%"}
    ]},
    {"smiles": "C[C@H]1C[C@@H]2[C@H]([C@@H](O)C[C@@]3(C)[C@H]2CC[C@]3(O)C(=O)COC(=O)CCC(=O)[O-])[C@@]2(C)C=CC(=O)C=C12.[Na+]", "note": "[METHYLPREDNISOLONE SODIUM SUCCINATE]", "values": [
      {"measurement": "inhibition", "setting": "Rattus norvegicus [5]", "value": 0, "unit": "%"},
      {"measurement": "Increase in LD50", "setting": "Mus musculus [2]", "value": 20, "unit": "%"},
      {"measurement": "Lowest effective dose", "setting": "Mus musculus [3]", "value": 15, "unit": "mg/kg"},
      {"measurement": "Increase in LD50", "setting": "Mus musculus [4]", "value": 0, "unit": "%"}
    ]},
    {"smiles": "C[C@]12CCC(=O)C=C1CCC1C2=CC[C@@]2(C)C1CC[C@]2(O)C(=O)CN1CCN(c2ccccn2)CC1", "note": "(some centres undefined)", "values": [
      {"measurement": "inhibition", "setting": "Rattus norvegicus [5]", "value": 23, "unit": "%"},
      {"measurement": "Lowest effective dose", "setting": "Mus musculus [3]", "value": 10, "unit": "mg/kg"}
    ]},
    {"smiles": "C[C@]12CCC(=O)C=C1CCC1C2=CC[C@@]2(C)C1CC[C@]2(O)C(=O)CN1CCN(CCO)CC1", "note": "(some centres undefined)", "values": [
      {"measurement": "inhibition", "setting": "Rattus norvegicus [5]", "value": 0, "unit": "%"}
    ]},
    {"smiles": "C[C@]12CCC(=O)C=C1CCC1C2C(=O)C[C@@]2(C)C1CC[C@]2(O)C(=O)CN1CCN(c2ccccn2)CC1", "note": "(some centres undefined)", "values": [
      {"measurement": "inhibition", "setting": "Rattus norvegicus [5]", "value": 3, "unit": "%"}
    ]},
    {"smiles": "COc1ccccc1N1CCN(CC(=O)[C@@]2(O)CCC3C4CCC5=CC(=O)CC[C@]5(C)C4=CC[C@@]32C)CC1", "note": "(some centres undefined)", "values": [
      {"measurement": "inhibition", "setting": "Rattus norvegicus [5]", "value": 37, "unit": "%"}
    ]},
    {"smiles": "C[C@]12CCC(=O)C=C1CCC1C2[C@H](O)C[C@@]2(C)C1CC[C@]2(O)C(=O)CN1CCN(c2ccccn2)CC1", "note": "(some centres undefined)", "values": [
      {"measurement": "inhibition", "setting": "Rattus norvegicus [5]", "value": 20, "unit": "%"}
    ]},
    {"smiles": "C[C@]12CCC(O)CC1CC[C@@H]1[C@@H]2C(=O)C[C@@]2(C)[C@H]1CC[C@]2(O)C(=O)CN1CCN(c2ccccn2)CC1", "note": "(some centres undefined)", "values": [
      {"measurement": "inhibition", "setting": "Rattus norvegicus [5]", "value": 3, "unit": "%"}
    ]},
    {"smiles": "C[C@]12CCC(=O)C=C1CCC1C2=CC[C@@]2(C)C1CC[C@]2(O)C(=O)CN1CCN(c2cccc(N3CCCC3)n2)CC1", "note": "(some centres undefined)", "values": [
      {"measurement": "IC50", "setting": "Rattus norvegicus [1]", "value": 57, "unit": "µM"}
    ]},
    {"smiles": "Cc1c(C)c2c(c(C)c1O)CC[C@@](C)(CCC[C@H](C)CCC[C@H](C)CCCC(C)C)O2", "note": "[ALPHA-TOCOPHEROL]", "values": [
      {"measurement": "IC50", "setting": "Rattus norvegicus [1]", "value": 30, "unit": "µM"}
    ]},
    {"smiles": "COc1cccc(N2CCN(CC(=O)[C@@]3(O)CCC4C5CCC6=CC(=O)CC[C@]6(C)C5=CC[C@@]43C)CC2)n1", "note": "(some centres undefined)", "values": [
      {"measurement": "IC50", "setting": "Rattus norvegicus [1]", "value": 101, "unit": "µM"}
    ]},
    {"smiles": "C[C@]12CC[C@H]3[C@@H](CCC4=CC(=O)CC[C@@]43C)[C@@H]1CC[C@@H]2C(=O)CN1CCN(c2ccccn2)CC1", "values": [
      {"measurement": "inhibition", "setting": "Rattus norvegicus [5]", "value": 9, "unit": "%"}
    ]},
    {"smiles": "C[C@]12C=CC(=O)C=C1CCC1C2[C@H](O)C[C@@]2(C)C1CC[C@]2(O)C(=O)CN1CCN(c2ccccn2)CC1", "note": "(some centres undefined)", "values": [
      {"measurement": "inhibition", "setting": "Rattus norvegicus [5]", "value": 0, "unit": "%"}
    ]},
    {"smiles": "C[C@]12CCC(=O)C=C1CCC1C2=CC[C@@]2(C)C1CC[C@]2(O)C(=O)CN1CCN(c2cc(N3CCCC3)nc(N3CCCC3)n2)CC1.O=C(O)/C=C/C(=O)O", "note": "(some centres undefined)", "values": [
      {"measurement": "Increase in LD50", "setting": "Mus musculus [6]", "value": 33, "unit": "%"},
      {"measurement": "Increase in LD50", "setting": "Mus musculus [7]", "value": 0, "unit": "%"},
      {"measurement": "inhibition", "setting": "Rattus norvegicus [5]", "value": 25, "unit": "%"},
      {"measurement": "Lowest effective dose", "setting": "Mus musculus [3]", "value": 1, "unit": "mg/kg"}
    ]},
    {"smiles": "C[C@@H]1C[C@H]2[C@@H]3CCC4=CC(=O)C=C[C@]4(C)C3=CC[C@]2(C)[C@H]1C(=O)CN1CCN(c2cc(N3CCCC3)nc(N3CCCC3)n2)CC1", "note": "[TIRILAZAD]", "values": [
      {"measurement": "IC50", "setting": "Rattus norvegicus [1]", "value": 18, "unit": "µM"},
      {"measurement": "Increase in LD50", "setting": "Mus musculus [2]", "value": 20, "unit": "%"},
      {"measurement": "Lowest effective dose", "setting": "Mus musculus [3]", "value": 0.003, "unit": "mg/kg"},
      {"measurement": "Increase in LD50", "setting": "Mus musculus [4]", "value": 14, "unit": "%"}
    ]},
    {"smiles": "C[C@]12CCC(=O)C=C1CCC1C2=CC[C@@]2(C)C1CC[C@]2(O)C(=O)CN1CCN(Cc2ncccc2O)CC1", "note": "(some centres undefined)", "values": [
      {"measurement": "inhibition", "setting": "Rattus norvegicus [5]", "value": 5, "unit": "%"}
    ]},
    {"smiles": "CCNc1cccnc1N1CCN(CC(=O)[C@H]2[C@H](C)CC3C4CCC5=CC(=O)C=C[C@]5(C)C4=CC[C@@]32C)CC1.O=C(O)/C=C/C(=O)O", "note": "(some centres undefined)", "values": [
      {"measurement": "IC50", "setting": "Rattus norvegicus [1]", "value": 15, "unit": "µM"},
      {"measurement": "Lowest effective dose", "setting": "Mus musculus [3]", "value": 0.03, "unit": "mg/kg"}
    ]},
    {"smiles": "C[C@@H]1CC2C3CCC4=CC(=O)C=C[C@]4(C)C3=CC[C@]2(C)[C@H]1C(=O)CN1CCN(c2ccccn2)CC1", "note": "(some centres undefined)", "values": [
      {"measurement": "inhibition", "setting": "Rattus norvegicus [5]", "value": 4, "unit": "%"},
      {"measurement": "Lowest effective dose", "setting": "Mus musculus [3]", "value": 10, "unit": "mg/kg"}
    ]},
    {"smiles": "CC(=O)N(O)CCCCCNC(=O)CCC(=O)N(O)CCCCCNC(=O)CCC(=O)N(O)CCCCCN", "note": "[DEFEROXAMINE]", "values": [
      {"measurement": "IC50", "setting": "Rattus norvegicus [1]", "value": 112, "unit": "µM"}
    ]},
    {"smiles": "C[C@]12CCC(=O)C=C1CC[C@@H]1[C@@H]2CC[C@@]2(C)[C@H]1CC[C@]2(O)C(=O)CN1CCN(c2ccccn2)CC1", "values": [
      {"measurement": "inhibition", "setting": "Rattus norvegicus [5]", "value": 26, "unit": "%"}
    ]},
    {"smiles": "C[C@]12CCC(=O)C=C1CCC1C2=CC[C@@]2(C)C1CC[C@]2(O)C(=O)CN1CCNCC1", "note": "(some centres undefined)", "values": [
      {"measurement": "inhibition", "setting": "Rattus norvegicus [5]", "value": 15, "unit": "%"}
    ]},
    {"smiles": "C[C@]12CC(=O)[C@H]3[C@@H](CCC4=CC(=O)CC[C@@]43C)[C@@H]1CC[C@@H]2C(=O)CN1CCN(c2ccccn2)CC1", "values": [
      {"measurement": "inhibition", "setting": "Rattus norvegicus [5]", "value": 14, "unit": "%"}
    ]},
    {"smiles": "C[C@H]1CC2C([C@@H](O)C[C@@]3(C)C2CC[C@]3(O)C(=O)CN2CCN(c3ccccn3)CC2)[C@@]2(C)C=CC(=O)C=C12", "note": "(some centres undefined)", "values": [
      {"measurement": "inhibition", "setting": "Rattus norvegicus [5]", "value": 0, "unit": "%"}
    ]}
  ]
}
